Data set [1] can be described thus: Ratio of half-life in pH 7.2 phosphate buffer to half-life in Sprague-Dawley rat plasma. The data set is classed as ADME.
For data set [2], the target named is T1, Solute carrier family 15 member 1 (Rattus norvegicus, UniProt P51574).
T1 sequence (P51574 whole entry): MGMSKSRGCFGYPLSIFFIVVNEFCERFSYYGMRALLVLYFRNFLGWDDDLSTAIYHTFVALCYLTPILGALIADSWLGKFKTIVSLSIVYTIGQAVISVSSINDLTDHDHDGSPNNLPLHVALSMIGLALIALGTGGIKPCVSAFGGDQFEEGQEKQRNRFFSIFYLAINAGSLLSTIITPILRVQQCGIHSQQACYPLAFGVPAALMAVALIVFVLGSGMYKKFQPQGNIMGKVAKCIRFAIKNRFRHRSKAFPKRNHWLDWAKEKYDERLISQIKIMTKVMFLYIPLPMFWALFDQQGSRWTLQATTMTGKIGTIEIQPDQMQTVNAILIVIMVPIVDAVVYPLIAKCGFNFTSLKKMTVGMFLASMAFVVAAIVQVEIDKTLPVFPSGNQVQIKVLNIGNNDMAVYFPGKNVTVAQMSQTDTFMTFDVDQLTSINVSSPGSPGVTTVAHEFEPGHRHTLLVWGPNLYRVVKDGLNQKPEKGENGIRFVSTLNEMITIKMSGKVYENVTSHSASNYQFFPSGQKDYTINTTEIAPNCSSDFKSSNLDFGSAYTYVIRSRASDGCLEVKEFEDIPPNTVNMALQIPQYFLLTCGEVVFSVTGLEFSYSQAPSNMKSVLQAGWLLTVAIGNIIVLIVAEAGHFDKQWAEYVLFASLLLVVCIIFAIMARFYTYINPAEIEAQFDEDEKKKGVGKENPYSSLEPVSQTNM
The data set can be described thus: Ratio of test compound effect to JBP485 effect for substrate activity at PEPT1 in Sprague-Dawley rat jejunum assessed as effective permeability. The data set is classed as ADME, tissue-based. In short, it runs like this: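 In situ single-pass jejunal perfusion in fasted (12 h) male SD rats anaesthetised with urethane 1.5 g/kg i.p. About 10 cm of jejunum was perfused at 0.2 mL/min with pH 6.0 HEPES buffer containing 5 mM compound. Outflow was collected 15–120 min after steady state and assayed by HPLC. Peff was calculated from outlet/inlet concentration and volume ratios and segment radius and length.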

Data set [3] in a line: Cmax in Sprague-Dawley rat assessed as JBP485 level at 12 mg/kg equiv of JBP485 administered orally by UPLC-MS/MS analysis. The data set is classed as ADME, organism-based. Details: dose 12 mg/kg, route oral. The conditions noted are these: in vivo, po. In short, it runs like this:
(§1)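 Male SD rats, 200-250 g, fasted 12 h with water, n=6. Oral dose of 12 mg/kg as JBP485 equivalent; dose-effect arms at 12 and 100 mg/kg. JBP485 given iv at 6 mg/kg as the reference. Jugular blood taken at 0.083-10 h. Plasma JBP485 by UPLC-MS/MS. Absolute F = (AUCpo×Div)/(AUCiv×Dpo)×100%, using AUC0-t.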

A short description of data set [4]: Tmax in Sprague-Dawley rat assessed as JBP485 level at 12 mg/kg equiv of JBP485 administered orally by UPLC-MS/MS analysis. Format: ADME, organism-based. The conditions noted are these: in vivo, po. In short, it runs like this:
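Fasted male SD rats (200–250 g), oral 12 mg/kg (prodrugs calculated as JBP485). Jugular blood 0.083–10 h, centrifuged, plasma JBP485 by UPLC-MS/MS; n=6.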

Data set [5] is described as follows: Oral bioavailability in Sprague-Dawley rat assessed as JBP485 level at 12 mg/kg equiv of JBP485 by UPLC-MS/MS analysis. Format: ADME, organism-based. The conditions noted are these: in vivo. The gist of the method:
as §1

Data set [6] in a line: AUC (0 to t) in Sprague-Dawley rat at 6 mg/kg, iv by UPLC-MS/MS analysis. Format: ADME, organism-based. Particulars: in vivo. In short, it runs like this:
as §1

The nature of data set [7]: Cmax in Sprague-Dawley rat at 12 mg/kg, po by UPLC-MS/MS analysis. The data set is classed as ADME, organism-based. Details: dose 12 mg/kg, route oral. Particulars: in vivo. The gist of the method: as §1
Data set [8] in a line: AUC (0 to t) in Beagle dog at 12 mg/kg, po by UPLC-MS/MS analysis. Format: ADME, organism-based, Canis lupus familiaris. Particulars: in vivo. In short, it runs like this: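 Male beagle dogs, 2 years old, 8-10 kg, n=6. Single oral dose of 12 mg/kg (prodrug dosed as JBP485 equivalent) given in aqueous solution. Jugular venipuncture blood taken at 0.167-8 h into sodium heparin tubes. Plasma JBP485 measured by UPLC-MS/MS; AUC0-t and Cmax from the concentration-time profiles.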

The test system of data set [9] is Rattus norvegicus. Kind of data set: Anti-hepatitis activity in ANIT-induced Sprague-Dawley rat model of liver injury assessed as reduction in liver necrosis at 6.25 to 12.5 mg/kg, ip administered 30 mins prior to ANIT challenge and subsequent dosing at 8, 22, 32, and 46 hrs post ANIT challenge and measured 48 hrs post ANIT challenge by H and E staining-based assay. Format: functional, organism-based. The gist of the method:
(§2)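 ANIT 50 mg/kg ip liver-injury model in male SD rats, 6 per group. Oral or ip treatment at 30 min before and 8, 22, 32 and 46 h after ANIT. Liver excised at 48 h, fixed in 4% formalin, stained with H&E, and examined microscopically for hepatocellular edema and necrosis.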

The subject of data set [10] is Rattus norvegicus. Kind of data set: Anti-hepatitis activity in ANIT-induced Sprague-Dawley rat model of liver injury assessed as reduction in hepatocellular edema at 6.25 to 12.5 mg/kg, ip administered 30 mins prior to ANIT challenge and subsequent dosing at 8, 22, 32, and 46 hrs post ANIT challenge and measured 48 hrs post ANIT challenge by H and E staining-based assay. Format: functional, organism-based. The gist of the method:
as §2

The test system of data set [11] is Rattus norvegicus. The data set can be described thus: Anti-hepatitis activity in ANIT-induced Sprague-Dawley rat model of liver injury assessed as reduction in hepatocellular edema at 6.25 to 25 mg/kg, po administered 30 mins prior to ANIT challenge and subsequent dosing at 8, 22, 32, and 46 hrs post ANIT challenge and measured 48 hrs post ANIT challenge by H and E staining-based assay. Format: functional, organism-based. The gist of the method: as §2

The subject of data set [12] is Rattus norvegicus. The data set can be described thus: Anti-hepatitis activity in ANIT-induced Sprague-Dawley rat model of liver injury assessed as reduction in serum aspartate aminotransferase level at 6.25 to 25 mg/kg, po administered 30 mins prior to ANIT challenge and subsequent dosing at 8, 22, 32, and 46 hrs post ANIT challenge and measured 48 hrs post ANIT challenge. The data set is classed as functional, organism-based. The gist of the method:
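ANIT (50 mg/kg ip, olive oil) cholestatic liver injury in male SD rats, 6 per group. Oral or ip dosing (UDCA 100 mg/kg po in CMC-Na) at 30 min before and 8, 22, 32 and 46 h after ANIT. Serum collected at 48 h from the abdominal aorta; ALT and AST activities measured with kits.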

A short description of data set [13]: Cmax in Sprague-Dawley rat assessed as JBP485 level at 100 mg/kg, po by LC-MS/MS analysis. Details: dose 100 mg/kg, route oral. Format: ADME, organism-based. Particulars: in vivo. In short, it runs like this: as §1
Data set [14] is described as follows: AUC (0 to t) in Sprague-Dawley rat assessed as JBP485 level at 12 mg/kg, po by LC-MS/MS analysis. Particulars: in vivo. The data set is classed as ADME, organism-based. In short, it runs like this:
as §1

The nature of data set [15]: Terminal half life in Sprague-Dawley rat assessed as JBP485 level at 12 mg/kg, po by LC-MS/MS analysis. The data set is classed as ADME, organism-based. Particulars: in vivo. The gist of the method:
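Male SD rats (200–250 g) fasted 12 h, given JBP485 or prodrug (calculated as JBP485) orally at 12 or 100 mg/kg. Jugular blood sampled 0.083–10 h, plasma JBP485 by UPLC-MS/MS; n=6.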

The source made the active and inactive calls. No cut-off for these calls is given here.

As for `CC(C)[C@H](N)C(=O)OC[C@@H]1NC(=O)[C@@H]2C[C@@H](O)CN2C1=O`, the Ratio in data set [1] is 3 to 35; in data set [2] it was 6.03. Besides, in [3], the Cmax was 113 µM. Further, the time to peak (Tmax) in data set [4] turned out to be 0.57 h. Also, the F in [5] is given as 50.1%.
Turning to `O=C1N[C@@H](CO)C(=O)N2C[C@H](O)C[C@@H]12`, the figures for the AUCt in [6], in [8] and in [14] were 194 µM·h, 89.15 nM/ml.hr and 81.4 nM/ml.hr, respectively. Also, the values for the Cmax in data set [7] and in [13] were 27.8 µM and 95.96 nM/ml, respectively. For the same compound, the result in [9], in data set [10], in data set [11] and in [12] was Active. Also, the “beta t1/2” value in [15] turned out to be 2.12 h.

For the origin of these results see ChEMBL document CHEMBL4373712, “Bioactivatable Pseudotripeptidization of Cyclic Dipeptides To Increase the Affinity toward Oligopeptide Transporter 1 for Enhanced Oral Absorption: An Application to Cyclo(l-Hyp-l-Ser) (JBP485)” (J Med Chem, 2019).
